ChEMBL document CHEMBL4732078 (Eur J Med Chem, 2021)
Active and inactive are the calls of the source. No cut-off for these calls is given here.

What was measured:
[1] = tested on: SJRH30; assay: Antiproliferative activity against human Rh30 cells assessed as reduction in cell viability after 72 hrs by sulforhodamine B assay; assay type: functional, cell-based; settings: SJRH30, 72 h
In short: (§1)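 SRB assay. Exponentially growing cells seeded at 3000–5000/well, compounds added serially diluted after 24 h, cultured 72 h. Cells fixed with 10% TCA, stained with SRB, dye dissolved in 10 mM Tris-HCl, absorbance read at 560 nm. Inhibition = (ODcontrol − ODtreated)/ODcontrol × 100%. IC50 is the mean of at least three independent tests.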

[2] = target: T1, Phosphatidylinositol 4,5-bisphosphate 3-kinase catalytic subunit alpha isoform (Homo sapiens, UniProt P42336); assay: Inhibition of PI3Kalpha (unknown origin) transfected in human Rh30 cells assessed as reduction in AKT phosphorylation at Ser473 at 14 nM by western blot analysis; assay type: cell-based
T1 sequence (P42336 whole entry, canonical isoform): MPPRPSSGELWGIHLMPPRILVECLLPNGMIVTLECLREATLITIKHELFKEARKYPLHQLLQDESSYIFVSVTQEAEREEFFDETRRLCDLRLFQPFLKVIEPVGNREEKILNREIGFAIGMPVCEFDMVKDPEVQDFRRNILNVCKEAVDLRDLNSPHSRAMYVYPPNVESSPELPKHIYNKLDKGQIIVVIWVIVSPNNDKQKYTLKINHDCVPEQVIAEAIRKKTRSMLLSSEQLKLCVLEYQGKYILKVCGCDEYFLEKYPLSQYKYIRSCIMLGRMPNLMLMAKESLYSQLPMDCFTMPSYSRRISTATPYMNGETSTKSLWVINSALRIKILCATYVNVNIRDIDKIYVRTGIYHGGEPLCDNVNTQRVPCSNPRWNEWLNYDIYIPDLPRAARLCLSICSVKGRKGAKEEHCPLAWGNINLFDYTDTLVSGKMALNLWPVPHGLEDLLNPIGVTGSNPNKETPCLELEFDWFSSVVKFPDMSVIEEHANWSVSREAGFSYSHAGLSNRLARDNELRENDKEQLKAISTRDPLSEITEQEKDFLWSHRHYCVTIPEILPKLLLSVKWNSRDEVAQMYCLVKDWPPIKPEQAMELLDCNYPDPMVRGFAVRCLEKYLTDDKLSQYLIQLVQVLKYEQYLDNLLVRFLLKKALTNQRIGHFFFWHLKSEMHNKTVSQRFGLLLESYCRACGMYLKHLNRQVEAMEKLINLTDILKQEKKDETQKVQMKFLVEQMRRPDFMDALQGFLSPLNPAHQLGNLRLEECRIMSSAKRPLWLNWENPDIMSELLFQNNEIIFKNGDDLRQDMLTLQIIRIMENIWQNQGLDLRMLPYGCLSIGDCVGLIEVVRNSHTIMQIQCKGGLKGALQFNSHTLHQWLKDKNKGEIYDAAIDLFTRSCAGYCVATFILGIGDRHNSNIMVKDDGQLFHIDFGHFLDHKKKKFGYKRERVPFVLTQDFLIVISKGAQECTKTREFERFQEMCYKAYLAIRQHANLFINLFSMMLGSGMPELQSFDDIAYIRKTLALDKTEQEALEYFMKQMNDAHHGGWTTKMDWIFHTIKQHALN
In short: (§2)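 Rh30 cells ectopically expressing membrane-anchored, N-terminally myristoylated, constitutively active p110α, β, γ or δ. Akt phosphorylation assessed by Western blot; lysates made in RIPA buffer, equal protein heated at 95 °C for 10 min in SDS loading buffer.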

[3] = target: T1, Phosphatidylinositol 4,5-bisphosphate 3-kinase catalytic subunit alpha isoform; assay: Inhibition of PI3Kalpha in human U87MG cells assessed as reduction in rhIGF1-stimulated AKT phosphorylation at Ser473 treated for 1 hr followed by incubation with IGF1 for 10 mins by western blot analysis; assay type: cell-based; settings: U-87 MG, dose 0.01-1 µM, time 70.0 min
In short: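 U87MG or Rh30 cells held 24 h in serum-free medium, exposed to compound for 1 h, then stimulated with 50 ng/ml IGF-I for 10 min. Lysates blotted for Akt, pAkt T308 and pAkt S473.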

[4] = tested on: MCF7; assay: Antiproliferative activity against human MCF7 cells assessed as reduction in cell viability after 72 hrs by sulforhodamine B assay; assay type: functional, cell-based; settings: MCF7, 72 h; in short: as §1
[5] = tested on: Mus musculus; assay: In vivo inhibition of PI3Kalpha in BALB/cA nude mouse xenografted with human SK-OV-3 cells assessed as reduction in AKT phosphorylation at Ser473 residue in tumor at 5 mg/kg, po measured after 2 hrs by Western blot analysis; assay type: functional, organism-based
In short: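 Nude mice carrying SKOV-3 xenografts of 200 mm³ got a single oral 5 mg/kg dose. Tumors were collected at 0, 2, 4 or 8 h, homogenized, and pAkt S473 probed by Western blot.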

[6] = Toxicity in BALB/cA nude mouse xenografted with human SK-OV-3 cells assessed as changes in body weight at 5 to 20 mg/kg, po administered once a day for 21 days and measured twice per week; assay type: organism-based; settings: in vivo, 504 h, dose 5-20 mg/kg/day, time 21 day
In short: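 Female BALB/cA nude mice, 4–5 weeks old, received s.c. passaged SKOV-3 tumor fragments (1.5 mm³) in the right flank. At about 100 mm³ they were randomized to oral vehicle or compound once daily for 21 days. Body weight was measured individually twice per week.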

[7] = Toxicity in 6 hrs fasted BALB/cA nude mouse xenografted with human SK-OV-3 cells assessed as blood glucose tolerance at 5 to 20 mg/kg, po administered once a day for 18 days and measured upto 2 hrs post-last dose by oral glucose tolerance test; assay type: organism-based; settings: in vivo, 432 h, dose 5-20 mg/kg/day, time 18 day
In short: (§3)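 Female BALB/cA nude mice, 4–5 weeks old, carried s.c. SKOV-3 xenograft fragments. They were dosed orally once daily for 18 days with vehicle or compound, then fasted 6 h and given glucose orally at 2 g/kg. Blood was sampled at set times up to 2 h, and glucose was measured with a blood glucose meter.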

[8] = Metabolic stability in human hepatocytes assessed as half life; assay type: ADME, cell-based, Hepatocyte
[9] = Metabolic stability in cynomolgus monkey hepatocytes assessed as intrinsic clearance; assay type: ADME, cell-based, Macaca fascicularis, Hepatocyte; settings: read-out: CLH
[10] = Tmax in rat at 10 mg/kg, po; assay type: ADME, organism-based; settings: in vivo
In short: (§4)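 Male rats were dosed orally at 10 mg/kg, with a parallel i.v. arm at 5 mg/kg. Plasma PK parameters were derived, including Cmax, Tmax, T1/2 and AUC0-∞, with oral bioavailability (F) reported against the i.v. arm.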

[11] = Oral bioavailability in rat at 10 mg/kg; assay type: ADME, organism-based; settings: in vivo; in short: as §4
[12] = target: Phosphatidylinositol 4,5-bisphosphate 3-kinase catalytic subunit beta isoform (Homo sapiens) (UniProt P42338); assay: Inhibition of PI3Kbeta (unknown origin) transfected in human Rh30 cells assessed as reduction in AKT phosphorylation at Thr308 residue at 10XIC50 by western blot analysis; assay type: cell-based; in short: as §2
Sequence of Phosphatidylinositol 4,5-bisphosphate 3-kinase catalytic subunit beta isoform (Homo sapiens) (P42338 whole entry, looked up, canonical isoform): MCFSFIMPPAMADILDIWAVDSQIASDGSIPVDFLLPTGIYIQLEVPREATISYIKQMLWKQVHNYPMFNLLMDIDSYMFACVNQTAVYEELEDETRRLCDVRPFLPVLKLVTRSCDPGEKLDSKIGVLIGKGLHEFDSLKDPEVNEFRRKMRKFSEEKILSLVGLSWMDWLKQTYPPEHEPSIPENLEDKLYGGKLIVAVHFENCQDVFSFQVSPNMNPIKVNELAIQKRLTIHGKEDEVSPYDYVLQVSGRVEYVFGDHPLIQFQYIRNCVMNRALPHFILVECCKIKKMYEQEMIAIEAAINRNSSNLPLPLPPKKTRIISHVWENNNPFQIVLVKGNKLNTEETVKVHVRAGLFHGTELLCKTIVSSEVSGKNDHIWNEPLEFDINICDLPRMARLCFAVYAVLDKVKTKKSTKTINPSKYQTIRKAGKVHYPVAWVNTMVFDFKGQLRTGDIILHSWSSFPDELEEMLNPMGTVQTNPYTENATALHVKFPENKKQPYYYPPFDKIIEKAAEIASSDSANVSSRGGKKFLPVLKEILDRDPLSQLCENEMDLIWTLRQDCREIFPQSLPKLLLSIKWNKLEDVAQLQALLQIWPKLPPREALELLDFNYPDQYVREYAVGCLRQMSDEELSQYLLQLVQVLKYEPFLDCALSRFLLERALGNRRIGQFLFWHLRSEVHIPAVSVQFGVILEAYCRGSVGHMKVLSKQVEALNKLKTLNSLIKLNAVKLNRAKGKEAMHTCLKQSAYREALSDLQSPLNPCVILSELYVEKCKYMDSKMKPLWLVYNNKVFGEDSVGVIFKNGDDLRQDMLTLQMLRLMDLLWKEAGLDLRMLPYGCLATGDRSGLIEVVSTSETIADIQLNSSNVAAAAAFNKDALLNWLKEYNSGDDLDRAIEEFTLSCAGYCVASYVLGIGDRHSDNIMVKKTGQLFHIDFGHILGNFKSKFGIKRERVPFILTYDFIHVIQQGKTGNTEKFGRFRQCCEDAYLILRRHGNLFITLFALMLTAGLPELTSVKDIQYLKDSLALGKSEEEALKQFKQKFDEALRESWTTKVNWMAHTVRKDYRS

[13] = target: Phosphatidylinositol 4,5-bisphosphate 3-kinase catalytic subunit gamma isoform (Homo sapiens) (UniProt P48736); assay: Inhibition of PI3Kgamma (unknown origin) transfected in human Rh30 cells assessed as reduction in AKT phosphorylation at Ser473 residue at 10XIC50 by western blot analysis; assay type: cell-based; in short: as §2
Sequence of Phosphatidylinositol 4,5-bisphosphate 3-kinase catalytic subunit gamma isoform (Homo sapiens) (P48736 whole entry, looked up, canonical isoform): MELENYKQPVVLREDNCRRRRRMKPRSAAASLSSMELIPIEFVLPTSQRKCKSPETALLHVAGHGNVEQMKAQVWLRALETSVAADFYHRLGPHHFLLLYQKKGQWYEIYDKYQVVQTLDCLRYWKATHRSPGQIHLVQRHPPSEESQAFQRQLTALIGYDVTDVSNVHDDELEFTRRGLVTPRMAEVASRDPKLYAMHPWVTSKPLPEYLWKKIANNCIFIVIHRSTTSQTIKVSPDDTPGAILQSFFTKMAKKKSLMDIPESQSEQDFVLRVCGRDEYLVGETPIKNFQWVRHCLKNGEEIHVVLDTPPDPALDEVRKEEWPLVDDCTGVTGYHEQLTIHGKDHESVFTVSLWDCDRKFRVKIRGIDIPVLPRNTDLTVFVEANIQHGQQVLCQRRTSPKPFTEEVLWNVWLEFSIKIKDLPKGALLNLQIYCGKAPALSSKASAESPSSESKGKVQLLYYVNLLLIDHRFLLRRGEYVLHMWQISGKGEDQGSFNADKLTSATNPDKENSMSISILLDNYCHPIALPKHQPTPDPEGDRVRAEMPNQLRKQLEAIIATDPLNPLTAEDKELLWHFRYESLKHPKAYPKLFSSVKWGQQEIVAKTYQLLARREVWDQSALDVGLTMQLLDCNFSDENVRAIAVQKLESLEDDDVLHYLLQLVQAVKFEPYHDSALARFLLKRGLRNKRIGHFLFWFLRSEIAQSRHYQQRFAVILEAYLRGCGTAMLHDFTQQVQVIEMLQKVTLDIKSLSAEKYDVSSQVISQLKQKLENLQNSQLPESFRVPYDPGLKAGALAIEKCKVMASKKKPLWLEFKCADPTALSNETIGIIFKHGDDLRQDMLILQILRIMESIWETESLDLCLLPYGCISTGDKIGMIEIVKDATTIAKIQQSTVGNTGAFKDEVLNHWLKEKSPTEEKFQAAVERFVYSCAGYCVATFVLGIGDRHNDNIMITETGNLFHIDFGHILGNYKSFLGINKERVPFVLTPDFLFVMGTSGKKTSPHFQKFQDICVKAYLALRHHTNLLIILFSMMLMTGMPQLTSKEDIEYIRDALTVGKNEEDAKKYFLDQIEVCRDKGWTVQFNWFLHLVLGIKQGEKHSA

[14] = target: Phosphatidylinositol 4,5-bisphosphate 3-kinase catalytic subunit gamma isoform (Homo sapiens) (UniProt P48736); assay: Inhibition of PI3Kgamma (unknown origin) transfected in human Rh30 cells assessed as reduction in AKT phosphorylation at Thr308 residue at 10XIC50 by western blot analysis; assay type: cell-based; in short: as §2
[15] = target: Phosphatidylinositol 4,5-bisphosphate 3-kinase catalytic subunit delta isoform (Homo sapiens) (UniProt O00329); assay: Inhibition of PI3Kdelta (unknown origin) transfected in human Rh30 cells assessed as reduction in AKT phosphorylation at Thr308 residue at 10XIC50 by western blot analysis; assay type: cell-based; in short: as §2
[16] = target: Serine/threonine-protein kinase mTOR (Homo sapiens, UniProt P42345); assay: Inhibition of human full length recombinant mTOR in presence of [gamma33P-ATP] by radiometric scintillation counting analysis
[17] = tested on: LoVo; assay: Antiproliferative activity against human LoVo cells assessed as reduction in cell viability after 72 hrs by sulforhodamine B assay; assay type: functional, cell-based; in short: as §1
[18] = Toxicity in BALB/cA nude mouse xenografted with human SK-OV-3 cells assessed as blood glucose level at 5 to 20 mg/kg, po administered once a day for 18 days by glucose meter analysis; assay type: organism-based; settings: in vivo, 432 h, dose 5-20 mg/kg/day, time 18 day; in short: as §3
[19] = organism: Homo sapiens; assay: Selectivity index, ratio of IC50 for human PI3K p110beta/p85alpha to IC50 for human PI3Kalpha by HTRF assay
In short: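 The PI3K isoforms were assayed with an HTRF kit. Each enzyme was incubated in assay buffer containing 10 μM PIP2, and the reaction was started with ATP and run 30 min at room temperature. Stop solution and detection mix were then added and light emission was read. IC50 values were averages of at least 3 separate determinations, and each index is the ratio of IC50 values.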

[20] = target: PI3-kinase p110-delta/p85-alpha (Homo sapiens, UniProt O00329); assay: Inhibition of human PI3K p110delta/p85alpha using PIP2 as substrate in presence of ATP measured after 30 mins by HTRF assay
Sequence of PI3-kinase p110-delta/p85-alpha (P27986 whole entry): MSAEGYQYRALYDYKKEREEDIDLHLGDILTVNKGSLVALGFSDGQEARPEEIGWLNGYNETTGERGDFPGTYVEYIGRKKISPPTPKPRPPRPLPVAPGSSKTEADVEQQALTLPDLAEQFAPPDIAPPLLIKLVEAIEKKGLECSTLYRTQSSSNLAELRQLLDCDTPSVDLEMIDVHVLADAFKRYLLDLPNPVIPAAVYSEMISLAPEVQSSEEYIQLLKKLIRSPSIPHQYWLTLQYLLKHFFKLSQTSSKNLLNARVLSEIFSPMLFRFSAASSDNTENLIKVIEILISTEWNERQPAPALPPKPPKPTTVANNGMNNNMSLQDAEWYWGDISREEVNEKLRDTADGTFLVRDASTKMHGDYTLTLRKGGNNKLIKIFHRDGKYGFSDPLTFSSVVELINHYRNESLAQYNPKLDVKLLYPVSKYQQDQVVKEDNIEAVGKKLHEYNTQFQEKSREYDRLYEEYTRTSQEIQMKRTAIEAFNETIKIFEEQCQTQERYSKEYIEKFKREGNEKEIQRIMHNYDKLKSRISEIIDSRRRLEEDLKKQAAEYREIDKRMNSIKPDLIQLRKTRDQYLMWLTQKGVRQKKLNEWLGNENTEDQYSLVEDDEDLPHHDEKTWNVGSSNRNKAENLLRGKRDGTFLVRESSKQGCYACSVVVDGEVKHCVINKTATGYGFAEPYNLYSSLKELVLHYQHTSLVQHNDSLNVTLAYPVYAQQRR
Sequence of PI3-kinase p110-delta/p85-alpha (O00329 whole entry): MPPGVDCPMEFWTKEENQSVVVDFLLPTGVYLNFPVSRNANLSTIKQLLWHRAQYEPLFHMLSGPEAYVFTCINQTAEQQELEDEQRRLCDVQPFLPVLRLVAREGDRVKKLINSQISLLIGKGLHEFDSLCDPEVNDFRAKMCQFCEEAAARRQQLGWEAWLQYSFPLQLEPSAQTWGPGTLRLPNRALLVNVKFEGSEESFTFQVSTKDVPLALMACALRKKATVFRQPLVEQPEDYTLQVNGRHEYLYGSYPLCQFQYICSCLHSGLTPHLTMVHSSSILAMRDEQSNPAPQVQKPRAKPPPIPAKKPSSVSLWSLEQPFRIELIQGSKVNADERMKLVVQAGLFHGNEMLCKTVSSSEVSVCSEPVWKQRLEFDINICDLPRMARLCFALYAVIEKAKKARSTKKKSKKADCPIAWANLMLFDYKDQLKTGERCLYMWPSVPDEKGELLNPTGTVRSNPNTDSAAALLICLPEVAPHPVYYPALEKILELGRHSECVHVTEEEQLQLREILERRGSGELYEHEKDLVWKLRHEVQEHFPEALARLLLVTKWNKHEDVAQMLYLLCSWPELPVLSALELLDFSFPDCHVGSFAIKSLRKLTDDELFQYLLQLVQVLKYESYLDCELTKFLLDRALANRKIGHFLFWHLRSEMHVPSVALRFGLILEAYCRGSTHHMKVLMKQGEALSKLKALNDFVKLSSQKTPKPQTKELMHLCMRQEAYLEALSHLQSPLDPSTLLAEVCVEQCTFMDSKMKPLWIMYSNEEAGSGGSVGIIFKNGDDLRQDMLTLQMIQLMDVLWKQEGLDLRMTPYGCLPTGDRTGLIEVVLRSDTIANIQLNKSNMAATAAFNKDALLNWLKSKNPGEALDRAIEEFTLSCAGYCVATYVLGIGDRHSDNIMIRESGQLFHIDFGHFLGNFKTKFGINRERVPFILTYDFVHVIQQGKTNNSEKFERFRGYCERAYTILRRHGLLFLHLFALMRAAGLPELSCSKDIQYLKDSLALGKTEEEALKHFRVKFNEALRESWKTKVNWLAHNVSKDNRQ

[21] = Inhibition of human PI3K p110alpha E545K mutant/p85alpha using PIP2 as substrate incubated for 30 mins in presence of ATP by HTRF assay
[22] = target: PI3K p110 beta/p85 alpha (Homo sapiens, UniProt P42338); assay: Inhibition of human PI3K p110beta/p85alpha using PIP2 as substrate incubated for 30 mins in presence of ATP measured after 30 mins by HTRF assay
Sequence of PI3K p110 beta/p85 alpha (P27986 whole entry): as the sequence (P27986 whole entry) above
Sequence of PI3K p110 beta/p85 alpha (P42338 whole entry): as the sequence (P42338 whole entry, looked up, canonical isoform) above

What does the source list for `COC(=O)Nc1cc(C(F)(F)F)c(-c2nc(N3CCOCC3)c3cc(CN4CCN(S(C)(=O)=O)CC4)cn3n2)cn1` [RISOVALISIB]?
IC50 [1]: 1030 nM; inhibition [2]: Active; inhibition [3]: Dose-dependent effect; IC50 [4]: < 1000 nM; inhibition [5]: Active; Activity [6]: Non-Toxic; Activity [7]: Non-Toxic; half-life [8]: 6.79 h; CLint scaled [9]: 29 mL/min/kg; Tmax [10]: 0.875 h; bioavailability [11]: 36.9%; inhibition [12]: Active; inhibition [13]: Active; inhibition [14]: Active; inhibition [15]: Active; IC50 [16]: > 10000 nM; IC50 [17]: < 1000 nM; Activity [18]: Non-Toxic; Ratio IC50 [19]: 101; IC50 [20]: 78.7 nM; IC50 [21]: 17.1 nM; IC50 [22]: 598 nM
